Here are results for one compound from PMC4889517 (Nanomedicine : nanotechnology, biology, and medicine, 2016).

The subject of series [1] is PC-3 cell tumor xenografts. The series is described as follows: TUNEL assay of apoptosis in tumor xenograft sections. Type of series: in vivo, athymic nude mice. Particulars: 5 mg/kg i.p., 2 days/week, day 25. In short, it runs like this:
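PC-3 xenografts were collected on day 25, after 18 days of i.p. dosing twice weekly at 5 mg/kg, with DMSO and empty liposome controls. Frozen sections were fixed in 2% paraformaldehyde (4°C, 30 min) and permeabilized in ethanol:acetic acid 2:1. They were labeled with fluorescein-12-dUTP by terminal deoxynucleotidyl transferase and counterstained with DAPI. TUNEL-positive cells were counted by fluorescence microscopy (n = 4).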

The test system of the next series is MCF-7. Kind of series: MTT staining cytotoxicity, MCF-7. The format is cell-based, human. Particulars: read-out: IC50 (MTT).
The next series relates to prostate tumor xenograft. The settings on record: daily administration ref 8; cited from earlier work.
Another series deals with PC-3 cells. The series is described as follows: Annexin V and PI staining by flow cytometry. The format is cell-based, human. The settings on record: PC-3, 48 hr; free IPA-3 20-30 μM. Put shortly: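 PC-3 cells (F12K, 10% FBS, 37°C, 5% CO₂) were grown 24 h, then exposed to free test compound, liposomal test compound or empty liposomes. After treatment they were PBS-washed twice and stained for 10 min with annexin V-FITC and PI in HEPES binding buffer (140 mM NaCl, 1.8 mM CaCl2, pH 7.4). Cells were washed three times, scraped off, and 10,000 events counted by flow cytometry. Mean ± SEM of percent stained cells.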
A general note: A flow cytometer gives signals particle by particle.

A further series deals with LNCaP cells. The series is described as follows: MTT staining cytotoxicity, LNCaP. The format is cell-based, human. Particulars: read-out: IC50 (MTT). Put shortly:
(§1)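 Cells were seeded at 5 × 10⁴ cells/ml (DU-145 in EMEM, LNCaP in RPMI, 10% FBS) and allowed to attach for 24 h. Free test compound was given at 1.56–50 μM, with DMSO and empty liposome controls, for 24, 48 or 72 h. MTT (0.25 mg/ml final) was added for 2 h at 37°C, formazan dissolved in DMSO, and absorbance read at 590 nm. IC50 came from the concentration-effect curve. Triplicates, n = 3.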

The conditions of series [2]: free form, rapid metabolism ref 10; cited from earlier work.
A further series deals with DU-145 cells. Kind of series: MTT staining cytotoxicity, DU-145. Type of series: cell-based, human. In short, it runs like this: as §1
For another series, the system named is MDA-231. The series is described as follows: MTT staining cytotoxicity, MDA-231. Type of series: cell-based, human. The settings on record: read-out: IC50 (MTT).
A short description of series [3]: Body weight of tumor bearing mice. Type of series: in vivo, athymic nude mice. Particulars: 5 mg/kg i.p., 2 days/week, after 25 days. Put shortly:
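Athymic nude mice carried SC PC-3 xenografts and were dosed i.p. twice weekly from day 7. Groups were free or liposomal test compound at 5 mg/kg, DMSO, or empty liposomes. Body weight was recorded on day 25 after implantation, which was day 18 of treatment. Mean ± SEM.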

Series [4] relates to PC-3 cell tumor xenografts. Kind of series: In vivo prostate tumor xenograft growth. The settings on record: 5 mg/kg i.p., 2 days/week from day 7 to day 25. Also noted: species or system athymic nude mice. In short, it runs like this:
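Male athymic nude mice, 6-8 weeks old (n = 5-6), received 3 million PC-3 cells in sterile saline SC. From day 7, dosing was i.p. twice weekly: free or sterically stabilized liposomal test compound at 5 mg/kg, with DMSO or empty liposome controls. Calipers were used on days 7, 14, 21 and 25, with volume = ½[length × width²]. Tumors were excised and weighed on day 25.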

For series [5], the system named is human prostate cancer PC-3, LNCaP and DU-145 cells. The series is described as follows: MTT staining cytotoxicity in prostate cancer cell lines. Type of series: cell-based. Particulars: concentrations of 5-30 μM; 24, 48, 72 hrs.

“Also recorded” adds a separate entry of the source.

Take `Oc1ccc2ccccc2c1SSc1c(O)ccc2ccccc12` [IPA-3]: in [1], the “number of apoptotic (TUNEL positive) cells per field compared to control groups” value was “significant increases”. The IC50 was 25 µM in the series with MCF-7; 10 µM in the series on LNCaP cells; ~32 µM in the series with DU-145 cells (read-out: IC50 (MTT), DU-145); 8 µM with MDA-231. In the series with prostate tumor xenograft, the “prostate tumor xenograft growth” value is “reduced”. For the same compound, the “percent cells staining positive for annexin V alone” value in the series with PC-3 cells is on record as “significantly increased”. Besides, in the series with PC-3 cells, the “percent cells staining positive for both annexin V and PI” value was “significantly increased”. In addition, in [2], the half-life in vivo result is listed as “very short”. Moreover, the “susceptibility to toxicity (MTT staining)” value with DU-145 cells (DU-145 compared to PC-3 and LNCaP cells) is “less susceptible”. The “effect on body weight of mice” value in series [3] is listed as “no significant effect”. Also, in series [4], the “PC-3 cell tumor xenograft growth” value is on record as “ineffective; also recorded: did not have a significant effect”. Moreover, the “effect on MTT staining” value in series [5] is “concentration- and time-dependent decreases in MTT staining”.

Broadly, the IC50 is the concentration that inhibits the measured activity by half.
